Data set [1] can be described thus: Plasma clearance in rat. In kind it is ADME, organism-based. The settings on record: read-out: Clp.
A short description of data set [2]: Oral bioavailability in rat. In kind it is ADME, organism-based. The following applies: in vivo.
In data set [3] the test system is Human immunodeficiency virus 1. The experiment in a line: In vitro antiviral activity against HIV-1 infected HeLa cells. In kind it is functional. The settings on record: Human immunodeficiency virus 1, HeLa. A digest of the protocol: (§1)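 Cell-culture HIV-1 infectivity assay in HeLa cells. Read-out is the IC90, with the IC50 given for some entries.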
Data set [4] addresses T1, C-C chemokine receptor type 5 (Homo sapiens, UniProt P51681). As to the kind of experiment: Inhibitory concentration to displace [125I]-MIP-1 alpha from human […] chemokine receptor 5 expressed in CHO cell. In kind it is cell-based. A digest of the protocol:
(§2)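 Displacement of [125I]-labeled MIP-1α from human CCR5 on CHO cell membranes, described as a GP120-membrane-based assay. IC50 values are averages of triplicate measurements, with a standard compound run to check variability between assays. Single-point lines are percent inhibition at 2 μM.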

The nature of data set [5]: Hafl life in rat. The following applies: in vivo. In kind it is ADME, organism-based.
The target of data set [6] is T1, C-C chemokine receptor type 5. The experiment in a line: Inhibitory concentration to displace [125I]-MIP-1 alpha from CX3C chemokine receptor 5. A digest of the protocol:
as §2

Data set [7] deals with Rattus norvegicus. As to the kind of experiment: Area under curve in rat after p.o. administration. In kind it is ADME, organism-based. The settings on record: in vivo, po.
Data set [8] has as its system HeLa. The experiment in a line: In vitro antiviral activity against HIV-1 infected HeLa cells when co-administered with compound 8g. In kind it is functional. The settings on record: Homo sapiens. A digest of the protocol:
as §1

Data set [9] deals with T1, C-C chemokine receptor type 5. The experiment in a line: Inhibitory activity against human […] chemokine receptor 5 when co-administered with compound 8g.

Molecules are shown by their SMILES. Some results are limits rather than exact numbers.

T1 sequence (P51681 whole entry): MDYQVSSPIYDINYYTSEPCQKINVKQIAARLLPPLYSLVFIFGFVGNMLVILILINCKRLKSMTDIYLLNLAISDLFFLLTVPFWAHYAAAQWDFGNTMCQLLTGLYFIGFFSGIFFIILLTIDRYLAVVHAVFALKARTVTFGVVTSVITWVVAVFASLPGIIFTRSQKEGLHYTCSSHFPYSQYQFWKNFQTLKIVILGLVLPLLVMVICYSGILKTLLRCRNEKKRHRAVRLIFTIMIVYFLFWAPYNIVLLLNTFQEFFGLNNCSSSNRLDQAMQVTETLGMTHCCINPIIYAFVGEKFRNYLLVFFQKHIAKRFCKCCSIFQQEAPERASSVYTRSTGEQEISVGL

In the case of `CCn1nc(Cc2ccccc2)cc1C1CCN(C[C@H]2CN([C@@H](C(=O)O)C3CCCCC3)C[C@@H]2c2ccccc2)CC1`, in data set [1], the clearance turned out to be 3.84 L/h/kg. Besides, in data set [2], the bioavailability (commonly dose-corrected exposure relative to a reference, in per cent) was found to be 4.1%. For the same compound, the 90% effect concentration (IC90) (usually the concentration at which the effect reaches the 90% level) in [3] turned out to be 0.4 nM. In addition, the IC50 (in general, the point on the concentration scale where inhibition reaches its midpoint) worked out at 1.2 nM in data set [4] and 2.1 nM in data set [6]. Further, in [5], the half-life – broadly, how long it takes for the measured level to halve – is 49.2 min. Besides, in [7], the “AUC N” value is on record as 0.02 uM hr dose-1.
For `CCc1cc(CCc2ccccc2)nn1C1CCN(C[C@H]2CN([C@@H](C(=O)O)C3CCCCC3)C[C@@H]2c2ccccc2)CC1`, the IC90 in data set [8] was > 300 nM. The IC50 in data set [9] came out at 105 nM.

Values taken from ChEMBL document CHEMBL1147444, “Antagonists of human CCR5 receptor containing 4-(pyrazolyl)piperidine side chains. Part 1: Discovery and SAR study of 4-pyrazolylpiperidine side chains” (Bioorg Med Chem Lett, 2004).
